Values after ≈ are worked out from the molar mass of the structure shown.
Tests used:
Staphylococcus aureus [1] = assay: Antibacterial activity against Staphylococcus aureus MSSA 22 at 30 ug/disk at 37 degC after 24 hrs by filter paper disk method; format: functional; conditions: MSSA 22, 24 h, read-out: DIZ
Method in brief: (§1)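 Disc diffusion on nutrient agar. Inoculum was grown overnight in NA broth at 37 °C, centrifuged, and resuspended in sterile NSS to 10⁵ cfu/ml; about 0.1 ml was spread per plate. Sterile 8 mm discs carried compound, with a 1 mg/ml DMSO stock diluted two-fold from 300 to 18.75. Controls were a solvent disc and a chloramphenicol disc. After 24 h at 37 °C, inhibition-zone diameter was read in mm.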

Salmonella typhimurium [2] = assay: Antibacterial activity against Salmonella Typhimurium MTCC 98 at 37 degC after 24 hrs by filter paper disk method; format: functional, Salmonella enterica subsp. enterica serovar Typhimurium; conditions: for MIC: Salmonella enterica, MTCC 98, 24 h
Method in brief: (§2)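 Compounds were taken from a 1 mg/ml DMSO stock and serially diluted two-fold over a 300 to 18.75 range, then loaded onto sterile 8 mm paper discs. Bacteria were grown overnight in nutrient broth at 37 °C, pelleted, and resuspended in sterile NSS to 10⁵ cfu/ml. About 0.1 ml was spread on NA plates. Plates were incubated 24 h at 37 °C with a solvent control disc, and inhibition zone diameter was read in mm.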

Escherichia coli [3] = assay: Antibacterial activity against Escherichia coli K-12 at 30 ug/disk at 37 degC after 24 hrs by filter paper disk method; format: functional; conditions: K-12, 24 h, read-out: DIZ; method in brief: as §1
Bacillus subtilis [4] = assay: Antibacterial activity against Bacillus subtilis ATCC 6051 at 37 degC after 24 hrs by filter paper disk method; format: functional; conditions: for MIC: Bacillus subtilis, ATCC 6051, 24 h; method in brief: as §2
Salmonella typhimurium [5] = assay: Antibacterial activity against Salmonella Typhimurium MTCC 98 at 30 ug/disk at 37 degC after 24 hrs by filter paper disk method; format: functional, Salmonella enterica subsp. enterica serovar Typhimurium; conditions: Salmonella enterica, MTCC 98, 24 h; read-out: DIZ
Method in brief: (§3)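 Chloramphenicol was given as a reference antibiotic disc. Bacteria were grown overnight in nutrient broth at 37 °C and adjusted to 10⁵ cfu/ml in sterile NSS. About 0.1 ml was spread on NA plates next to 8 mm discs, including a solvent disc. Plates were incubated 24 h at 37 °C, and zones of inhibition were measured in mm.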

Bacillus subtilis [6] = assay: Antibacterial activity against Bacillus subtilis ATCC 6051 at 30 ug/disk at 37 degC after 24 hrs by filter paper disk method; format: functional; conditions: ATCC 6051, 24 h, read-out: DIZ; method in brief: as §3
Escherichia coli [7] = assay: Antibacterial activity against Escherichia coli K-12 at 37 degC after 24 hrs by filter paper disk method; format: functional; conditions: for MIC: Escherichia coli, K-12, 24 h; method in brief: as §2
Staphylococcus aureus [8] = assay: Antibacterial activity against Staphylococcus aureus MSSA 22 at 37 degC after 24 hrs by filter paper disk method; format: functional; conditions: for MIC: Staphylococcus aureus, MSSA 22, 24 h; method in brief: as §2
Trichoderma viride [9] = assay: Antifungal activity against Trichoderma viride at 28 degC after 72 hrs; format: functional
Method in brief: (§4)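 Filamentous fungi were kept on SDA at 28 °C. Spores from 7-day cultures were suspended in sterile normal saline to about 10⁵ cfu/ml, and about 0.1 ml was spread on SDA plates. Compounds were serially diluted two-fold in DMSO and impregnated on 8 mm discs, with a solvent control disc on each plate. Plates were held at 28 °C for 72 h or more, and inhibition zone diameter was read in mm.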

Aspergillus niger [10] = assay: Antifungal activity against Aspergillus niger at 30 ug/disk at 28 degC after 72 hrs; format: functional, organism-based
Method in brief: (§5)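 Disc diffusion on SDA; cultures were kept at 28 °C. Spores from 7-day cultures were suspended in sterile normal saline ([…] NaCl as printed) and diluted to about 10⁵ cfu/ml; about 0.1 ml was spread per plate. 8 mm discs carried compound from a DMSO stock, alongside a solvent disc and a nystatin disc. After 72 h or more at 28 °C, inhibition-zone diameter was read in mm.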

Candida albicans [11] = assay: Antifungal activity against Candida albicans IOA-109 at 37 degC after 18 to 48 hrs; format: functional
Aspergillus niger [12] = assay: Antifungal activity against Aspergillus niger at 28 degC after 72 hrs; format: functional; method in brief: as §4
Helminthosporium [13] = assay: Antifungal activity against Helminthosporium oryzae 2537 ICAR at 28 degC after 72 hrs; format: functional; method in brief: as §4
Penicillium sp. [14] = assay: Antifungal activity against Penicillium sp. at 28 degC after 72 hrs; format: functional; method in brief: as §4
Helminthosporium [15] = assay: Antifungal activity against Helminthosporium oryzae 2537 ICAR at 30 ug/disk at 28 degC after 72 hrs; format: functional, organism-based; method in brief: as §5
Candida albicans [16] = assay: Antifungal activity against Candida albicans IOA-109 at 30 ug/disk at 37 degC after 18 to 48 hrs; format: functional, organism-based
Method in brief: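 Disc diffusion on SDA. Inoculum was grown overnight in SD broth at 37 °C, centrifuged, and resuspended in sterile NSS to 10⁵ cfu/ml; about 0.1 ml was spread per plate. 8 mm discs carried compound from a DMSO stock, alongside a solvent disc and a nystatin disc. After 18–48 h at 37 °C, inhibition-zone diameter was read in mm.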

Trichoderma viride [17] = assay: Antifungal activity against Trichoderma viride at 30 ug/disk at 28 degC after 72 hrs; format: functional, organism-based; method in brief: as §5
Penicillium sp. [18] = assay: Antifungal activity against Penicillium sp. at 30 ug/disk at 28 degC after 72 hrs; format: functional, organism-based; method in brief: as §5

O=C(N[C@H](CO)[C@H](O)c1ccc([N+](=O)[O-])cc1)C(Cl)Cl [CHLORAMPHENICOL]
zone of inhibition at 30 µg/disc (Staphylococcus aureus [1]): 26 mm
MIC (Salmonella typhimurium [2]): 6 µg/mL (≈ 18.6 µM)
zone of inhibition at 30 µg/disc (Escherichia coli [3]): 25 mm
MIC (Bacillus subtilis [4]): 6 µg/mL (≈ 18.6 µM)
zone of inhibition at 30 µg/disc (Salmonella typhimurium [5]): 20 mm
zone of inhibition at 30 µg/disc (Bacillus subtilis [6]): 24 mm
MIC (Escherichia coli [7]): 12.5 µg/mL (≈ 38.7 µM)
MIC (Staphylococcus aureus [8]): 12.5 µg/mL (≈ 38.7 µM)

NYSTATIN
MIC (Trichoderma viride [9]): 6 µg/mL
inhibition zone (IZ) (Aspergillus niger [10]): 18 mm
MIC (Candida albicans [11]): 6 µg/mL
MIC (Aspergillus niger [12]): 12.5 µg/mL
MIC (Helminthosporium [13]): 12.5 µg/mL
MIC (Penicillium sp. [14]): 6 µg/mL
inhibition zone (IZ) (Helminthosporium [15]): 18 mm
inhibition zone (IZ) (Candida albicans [16]): 20 mm
inhibition zone (IZ) (Trichoderma viride [17]): 15 mm
inhibition zone (IZ) (Penicillium sp. [18]): 20 mm

CCCCCC[C@@H](O)C/C=C\CCCCCCCc1nc2c([nH]1)CCCC2
diameter of the inhibition zone (DIZ) (Trichoderma viride [9]): 7 mm
MIC (Trichoderma viride [9]; Trichoderma viride, 72 h): 37.5 µg/mL (≈ 100 µM)
diameter of the inhibition zone (DIZ) (Salmonella typhimurium [2]): 12 mm
MIC (Salmonella typhimurium [2]): 75 µg/mL (≈ 200 µM)
diameter of the inhibition zone (DIZ) (Bacillus subtilis [4]): 19 mm
MIC (Bacillus subtilis [4]): 75 µg/mL (≈ 200 µM)
diameter of the inhibition zone (DIZ) (Candida albicans [11]): 17 mm
MIC (Candida albicans [11]; Candida albicans, IOA-109): 75 µg/mL (≈ 200 µM)
diameter of the inhibition zone (DIZ) (Aspergillus niger [12]): 12 mm
MIC (Aspergillus niger [12]; Aspergillus niger, 72 h): 37.5 µg/mL (≈ 100 µM)
diameter of the inhibition zone (DIZ) (Helminthosporium [13]): 11 mm
MIC (Helminthosporium [13]; Helminthosporium, 72 h): 150 µg/mL (≈ 400 µM)
diameter of the inhibition zone (DIZ) (Penicillium sp. [14]): 16 mm
MIC (Penicillium sp. [14]; Penicillium sp., 72 h): 75 µg/mL (≈ 200 µM)
diameter of the inhibition zone (DIZ) (Escherichia coli [7]): 15 mm
MIC (Escherichia coli [7]): 150 µg/mL (≈ 400 µM)
diameter of the inhibition zone (DIZ) (Staphylococcus aureus [8]): 17 mm
MIC (Staphylococcus aureus [8]): 75 µg/mL (≈ 200 µM)

Source: ChEMBL document CHEMBL1137675, “Convenient one-pot synthesis of novel 2-substituted benzimidazoles, tetrahydrobenzimidazoles and imidazoles and evaluation of their in vitro antibacterial and antifungal activities” (2009)
